Columns and labels:
[1] = system: Human immunodeficiency virus 1; assay: Ratio of EC50 for wild type HIV1 ERS104pre to EC50 for multidrug-resistant HIV1 TM harboring L10I/K14R/R41K/M46L/I54V/L63P/A71V/V82A/L90M/I93L protease-encoding region mutant; assay type: functional
Procedure, shortened: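 Antiviral EC50 was measured against wild-type HIV-1ERS104pre and against multidrug-resistant isolates. The fold change is the EC50 for each isolate divided by the wild-type EC50. Assays were run in duplicate. Values are means (±1 standard deviation) from two or three independent experiments.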

[2] = system: Human immunodeficiency virus 1; assay: Ratio of EC50 for wild type HIV1 ERS104pre to EC50 for multidrug-resistant HIV1 G harboring L10I/V11I/T12E/I15V/L19I/R41K/M46L/L63P/A71T/V82A/L90M protease-encoding region mutant; assay type: functional
[3] = system: Human immunodeficiency virus 1; assay: Ratio of EC50 for wild type HIV1 ERS104pre to EC50 for multidrug-resistant HIV1 C harboring L10I/I15V/K20R/L24I/M36I/M46L/I54V/I62V/L63P/K70Q/V82A/L89M protease-encoding region mutant; assay type: functional
[4] = system: Human immunodeficiency virus 1; assay: Antiviral activity against multidrug-resistant HIV1 TM harboring L10I/K14R/R41K/M46L/I54V/L63P/A71V/V82A/L90M/I93L protease-encoding region mutant infected in human PHA-PBMC cells assessed as inhibition of p24 Gag protein production; assay type: functional, organism-based; conditions: Human immunodeficiency virus 1, TM
Procedure, shortened: (§1)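 EC50 was determined against each clinical isolate and wild-type HIV-1ERS104pre. Assays were run in duplicate, and values are means (±1 standard deviation) of two or three independent experiments.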

[5] = system: Human immunodeficiency virus 1; assay: Antiviral activity against multidrug-resistant HIV1 C harboring L10I/I15V/K20R/L24I/M36I/M46L/I54V/I62V/L63P/K70Q/V82A/L89M protease-encoding region mutant infected in human PHA-PBMC cells assessed as inhibition of p24 Gag protein production; assay type: functional, organism-based; conditions: Human immunodeficiency virus 1, C; procedure, shortened: as §1
[6] = system: Human immunodeficiency virus 1; assay: Antiviral activity against wild type HIV1 ERS104pre infected in human PHA-PBMC cells assessed as inhibition of p24 Gag protein production; assay type: functional, organism-based; conditions: Human immunodeficiency virus 1, ERS104pre; procedure, shortened: as §1
Protease [7] = biological target: T1, Protease (Human immunodeficiency virus 1, UniProt Q9YQ12); assay: Inhibition of HIV1 protease
T1 sequence (Q9YQ12 whole entry): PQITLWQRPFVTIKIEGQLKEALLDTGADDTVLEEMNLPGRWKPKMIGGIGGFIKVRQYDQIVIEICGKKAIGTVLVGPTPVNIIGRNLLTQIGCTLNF

[8] = system: Human immunodeficiency virus 1; assay: Antiviral activity against HIV1 LAV; assay type: functional, organism-based; conditions: Human immunodeficiency virus 1, LAV
[9] = system: Human immunodeficiency virus 1; assay: Antiviral activity against HIV1 LAI infected in human MT2 cells by MTT assay; assay type: functional, organism-based; conditions: Human immunodeficiency virus 1, LAI
Procedure, shortened: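 MT-2 human T-lymphoid cells (2 × 10^3) were exposed to 100 TCID50 of HIV-1LAI and cultured in the presence of protease inhibitor. IC50 was determined by MTT assay and reported as the mean of at least two experiments.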

Protease [10] = biological target: T1, Protease; assay: Inhibition of HIV1 LAI protease by fluorescence assay
[11] = system: Human immunodeficiency virus 1; assay: Ratio of amprenavir EC50 to compound EC50 for wild type HIV-1 ERS104pre; assay type: functional
[12] = system: Human immunodeficiency virus 1; assay: Antiviral activity against multidrug-resistant HIV1 G harboring L10I/V11I/T12E/I15V/L19I/R41K/M46L/L63P/A71T/V82A/L90M protease-encoding region mutant infected in human PHA-PBMC cells assessed as inhibition of p24 Gag protein production.; assay type: functional, organism-based; conditions: Human immunodeficiency virus 1, G; procedure, shortened: as §1

CC(C)CN(C[C@@H](O)[C@H](Cc1ccccc1)NC(=O)O[C@H]1CCOC1)S(=O)(=O)c1ccc(N)cc1
Ratio EC50 [1]: 16
Ratio EC50 [2]: 16
Ratio EC50 [3]: 12
EC50 [4]: 448 nM
EC50 [5]: 325 nM
EC50 [6]: 28 nM

COc1ccc(S(=O)(=O)N(CC(C)C)C[C@@H](O)[C@H](Cc2ccccc2)NC(=O)O[C@H]2CO[C@H]3O[C@@H]4OCC[C@@H]4[C@H]32)cc1
Ki (Protease [7]): 0.0059 nM
IC50 [8]: 1.8 nM

COc1ccc(S(=O)(=O)N(CC(C)C)C[C@@H](O)[C@H](Cc2ccccc2)NC(=O)O[C@@H]2COC[C@@H]3O[C@H]4OCC[C@H]4[C@@H]32)cc1
IC50 [9]: 260 nM
Ki (Protease [10]): 3.1 nM

COc1ccc(S(=O)(=O)N(CC(C)C)C[C@@H](O)[C@H](Cc2ccccc2)NC(=O)O[C@H]2CS(=O)(=O)C[C@H]3O[C@@H]4OCC[C@@H]4[C@@H]23)cc1
IC50 [9]: > 1000 nM
Ki (Protease [10]): 0.6 nM

COc1ccc(S(=O)(=O)N(CC(C)C)C[C@@H](O)[C@H](Cc2ccccc2)NC(=O)O[C@@H]2CS(=O)(=O)C[C@@H]3O[C@H]4OCC[C@H]4[C@@H]32)cc1
IC50 [9]: > 1000 nM
Ki (Protease [10]): 10.5 nM

COc1ccc(S(=O)(=O)N(CC(C)C)C[C@@H](O)[C@H](Cc2ccccc2)NC(=O)O[C@H]2CCC[C@H]3O[C@@H]4OCC[C@@H]4[C@@H]23)cc1
Ratio EC50 [11]: 10
Ratio EC50 [1]: 4
Ratio EC50 [2]: 3
Ratio EC50 [3]: 2
EC50 [4]: 16 nM
EC50 [12]: 12 nM
EC50 [5]: 8 nM
EC50 [6]: 3.6 nM
IC50 [9]: 1.9 nM
Ki (Protease [10]): 0.01 nM

COc1ccc(S(=O)(=O)N(CC(C)C)C[C@@H](O)[C@H](Cc2ccccc2)NC(=O)O[C@@H]2CCC[C@@H]3O[C@H]4OCC[C@H]4[C@@H]32)cc1
IC50 [9]: 240 nM
Ki (Protease [10]): 0.45 nM

COc1ccc(S(=O)(=O)N(CC(C)C)C[C@@H](O)[C@H](Cc2ccccc2)NC(=O)O[C@H]2CC(C)(C)C[C@H]3O[C@@H]4OCC[C@@H]4[C@@H]23)cc1
Ki (Protease [10]): 8.8 nM

COc1ccc(S(=O)(=O)N(CC(C)C)C[C@@H](O)[C@H](Cc2ccccc2)NC(=O)O[C@@H]2CC(C)(C)C[C@@H]3O[C@H]4OCC[C@H]4[C@@H]32)cc1
Ki (Protease [10]): 139 nM

COc1ccc(S(=O)(=O)N(CC(C)C)C[C@@H](O)[C@H](Cc2ccccc2)NC(=O)O[C@H]2CCC[C@H]3O[C@@H]4OCCC[C@@H]4[C@@H]23)cc1
IC50 [9]: 48 nM
Ki (Protease [10]): 0.41 nM

COc1ccc(S(=O)(=O)N(CC(C)C)C[C@@H](O)[C@H](Cc2ccccc2)NC(=O)O[C@H]2COC[C@H]3O[C@@H]4OCC[C@@H]4[C@@H]23)cc1
Ratio EC50 [2]: 10
Ratio EC50 [3]: 4
EC50 [12]: 79.5 nM
EC50 [5]: 32.9 nM
EC50 [6]: 8.3 nM
IC50 [9]: 4.5 nM
Ki (Protease [10]): 0.021 nM
